Tested on: Fibroblast
Assay: Multiplex assay against human fibroblast
Assay type: toxicity, cell-based
Outline: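 Per cents of healthy-nucleus cells form the tubulin, mitochondrial-mass and membrane-permeability phenotype values. Live cells were stained at seeding with Hoechst33342, BioTracker Green Microtubule Cytoskeleton Dye, MitoTracker Red and Annexin V Alexa Fluor 680. After compound addition they were imaged on a CQ1 microscope at 37°C and 5% CO2, and CellPathfinder machine-learning gating split them into Hoechst high-intensity objects or normal cells, normal cells into healthy, pyknosed or fragmented nuclei, and pyknosed cells into mitotic or apoptotic.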

[1] = 12 h, 1 µM, compound concentration 1 uM, replicate 1
[2] = 12 h, 1 µM, compound concentration 1 uM, replicate 2
[3] = 12 h, 10 µM, compound concentration 10 uM, replicate 1
[4] = 12 h, 10 µM, compound concentration 10 uM, replicate 2
[5] = 24 h, 1 µM, compound concentration 1 uM, replicate 1
[6] = 24 h, 1 µM, compound concentration 1 uM, replicate 2
[7] = 24 h, 10 µM, compound concentration 10 uM, replicate 1
[8] = 24 h, 10 µM, compound concentration 10 uM, replicate 2
[9] = 48 h, 1 µM, compound concentration 1 uM, replicate 1
[10] = 48 h, 1 µM, compound concentration 1 uM, replicate 2
[11] = 48 h, 10 µM, compound concentration 10 uM, replicate 1
[12] = 48 h, 10 µM, compound concentration 10 uM, replicate 2

## Cc1ccc(/C(=C\CN2CCCC2)c2ccccn2)cc1 [TRIPROLIDINE]
[1]
  Population Apoptotic (%): 52%
  Population Fragmented Nuclei (%): 17%
  Population Healthy Nuclei (%): 64%
  Population Hoechst High Intensity Objects (%): 3%
  Population Membrane Permeable-Phenotype (%): 0%
  Population Mitochondria Different-Phenotype (%): 9%
  Population Mitotic Cells (%): 47%
  Population Normal (%): 96%
  Population Pyknosed Nuclei (%): 18%
  Population Tubulin-Different-Phenotype (%): 29%
  Total Cell Count: 119
[2]
  Population Apoptotic (%): 41%
  Population Fragmented Nuclei (%): 28%
  Population Healthy Nuclei (%): 45%
  Population Hoechst High Intensity Objects (%): 4%
  Population Membrane Permeable-Phenotype (%): 1%
  Population Mitotic Cells (%): 58%
  Population Normal (%): 95%
  Population Pyknosed Nuclei (%): 25%
  Population Tubulin-Different-Phenotype (%): 60%
  Total Cell Count: 127
[3]
  Population Apoptotic (%): 57%
  Population Fragmented Nuclei (%): 14%
  Population Healthy Nuclei (%): 64%
  Population Hoechst High Intensity Objects (%): 2%
  Population Membrane Permeable-Phenotype (%): 0%
  Population Mitochondria Different-Phenotype (%): 5%
  Population Mitotic Cells (%): 42%
  Population Normal (%): 97%
  Population Pyknosed Nuclei (%): 20%
  Population Tubulin-Different-Phenotype (%): 44%
  Total Cell Count: 139
[4]
  Population Apoptotic (%): 50%
  Population Fragmented Nuclei (%): 26%
  Population Healthy Nuclei (%): 52%
  Population Membrane Permeable-Phenotype (%): 9%
  Population Mitochondria Different-Phenotype (%): 9%
  Population Mitotic Cells (%): 50%
  Population Pyknosed Nuclei (%): 21%
  Population Tubulin-Different-Phenotype (%): 59%
  Total Cell Count: 141
[5]
  Population Apoptotic (%): 43%
  Population Fragmented Nuclei (%): 17%
  Population Healthy Nuclei (%): 69%
  Population Hoechst High Intensity Objects (%): 4%
  Population Membrane Permeable-Phenotype (%): 1%
  Population Mitochondria Different-Phenotype (%): 3%
  Population Mitotic Cells (%): 56%
  Population Normal (%): 95%
  Population Pyknosed Nuclei (%): 13%
  Population Tubulin-Different-Phenotype (%): 23%
  Total Cell Count: 128
[6]
  Population Apoptotic (%): 46%
  Population Fragmented Nuclei (%): 29%
  Population Healthy Nuclei (%): 43%
  Population Hoechst High Intensity Objects (%): 9%
  Population Membrane Permeable-Phenotype (%): 6%
  Population Mitochondria Different-Phenotype (%): 6%
  Population Mitotic Cells (%): 53%
  Population Normal (%): 90%
  Population Pyknosed Nuclei (%): 27%
  Population Tubulin-Different-Phenotype (%): 64%
  Total Cell Count: 121
[7]
  Population Apoptotic (%): 47%
  Population Fragmented Nuclei (%): 15%
  Population Healthy Nuclei (%): 68%
  Population Hoechst High Intensity Objects (%): 4%
  Population Membrane Permeable-Phenotype (%): 0%
  Population Mitochondria Different-Phenotype (%): 3%
  Population Mitotic Cells (%): 52%
  Population Normal (%): 95%
  Population Pyknosed Nuclei (%): 15%
  Population Tubulin-Different-Phenotype (%): 41%
  Total Cell Count: 142
[8]
  Population Apoptotic (%): 58%
  Population Fragmented Nuclei (%): 29%
  Population Healthy Nuclei (%): 52%
  Population Hoechst High Intensity Objects (%): 2%
  Population Membrane Permeable-Phenotype (%): 6%
  Population Mitochondria Different-Phenotype (%): 12%
  Population Mitotic Cells (%): 41%
  Population Normal (%): 97%
  Population Pyknosed Nuclei (%): 17%
  Population Tubulin-Different-Phenotype (%): 62%
  Total Cell Count: 141
[9]
  Population Apoptotic (%): 54%
  Population Fragmented Nuclei (%): 26%
  Population Healthy Nuclei (%): 65%
  Population Hoechst High Intensity Objects (%): 3%
  Population Membrane Permeable-Phenotype (%): 1%
  Population Mitochondria Different-Phenotype (%): 2%
  Population Mitotic Cells (%): 45%
  Population Normal (%): 96%
  Population Pyknosed Nuclei (%): 8%
  Population Tubulin-Different-Phenotype (%): 31%
  Total Cell Count: 135
[10]
  Population Apoptotic (%): 52%
  Population Fragmented Nuclei (%): 29%
  Population Healthy Nuclei (%): 48%
  Population Hoechst High Intensity Objects (%): 7%
  Population Membrane Permeable-Phenotype (%): 7%
  Population Mitochondria Different-Phenotype (%): 10%
  Population Mitotic Cells (%): 48%
  Population Normal (%): 92%
  Population Pyknosed Nuclei (%): 21%
  Population Tubulin-Different-Phenotype (%): 57%
  Total Cell Count: 124
[11]
  Population Apoptotic (%): 38%
  Population Fragmented Nuclei (%): 20%
  Population Healthy Nuclei (%): 69%
  Population Hoechst High Intensity Objects (%): 7%
  Population Membrane Permeable-Phenotype (%): 1%
  Population Mitochondria Different-Phenotype (%): 6%
  Population Mitotic Cells (%): 61%
  Population Normal (%): 92%
  Population Pyknosed Nuclei (%): 9%
  Population Tubulin-Different-Phenotype (%): 35%
  Total Cell Count: 142
[12]
  Population Apoptotic (%): 42%
  Population Fragmented Nuclei (%): 32%
  Population Healthy Nuclei (%): 56%
  Population Hoechst High Intensity Objects (%): 5%
  Population Membrane Permeable-Phenotype (%): 5%
  Population Mitochondria Different-Phenotype (%): 9%
  Population Mitotic Cells (%): 57%
  Population Normal (%): 94%
  Population Pyknosed Nuclei (%): 10%
  Population Tubulin-Different-Phenotype (%): 54%
  Total Cell Count: 140

From ChEMBL document CHEMBL5058577, “EUbOPEN Chemogenomics Library 2 (Multiplex)” (2022)
